The results in this text go back to ChEMBL document CHEMBL1153806, “Preclinical efficacy of a carboxylesterase 2-activated prodrug of doxazolidine” (J Med Chem, 2009).

In general, fraction remaining refers to what is left of the initial amount, in per cent. Lower therefore signals more turnover.

Activity calls are given as the source filed them. The calls are words filed in the database; no cut-off is given here.

Series [1] can be described thus: Cytotoxicity against human NCI-H1435 cells expressing CES2 gene after 5 to 6 days by MTT assay. In kind it is functional. A digest of the protocol:
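MTT growth assay: 2000–4000 viable cells plated, left overnight at 37 °C in 5% CO₂, then exposed to a range of drug concentrations for 5–6 days. MTT added at 0.4 mg/mL final for 4 h, and formazan dissolved in 0.2 N HCl in 75% isopropanol. Absorbance normalized to vehicle control and IC₅₀ obtained from the curves.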
On the technique in general: Tetrazolium dyes change colour on reduction, which living cells bring about.

The subject of series [2] is HepG2. Description: Cytotoxicity against human HepG2 cells expressing CES2 gene expressing CES2 gene after 5 to 6 days by MTT assay. It is filed as functional.
In series [3] the test system is HepG2. The series is described as follows: Antitumor activity against human HepG2 cells expressing CES2 gene xenografted in pentyl PABC-doxazolidine-pretreated NOD/SCID mouse assessed as slowing of large, rapidly growing tumor growth at 5 mg/kg, iv administered on day 45 after tumor implantation. It is filed as functional, organism-based. Also noted: dose 5 mg/kg. A digest of the protocol:
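NOD/SCID females, 4–6 weeks old, each given ~1.5 × 10⁷ N-Hep G2 cells s.c. in the left flank; 10 mice/group. Dosed i.v. by tail vein on days 7, 14 and 21, in mg/kg Dox-equivalent, from DMSO diluted into D5W (5% DMSO/95% D5W), 100 µL/mouse. Vehicle-only controls. The 3 mg/kg group was redosed at 5 mg/kg on days 45 and 52. Tumor volume (π × short diameter² × long diameter/6) measured weekly.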
In general terms: In xenograft studies the graft and the host belong to different species.

Series [4] relates to Mus musculus. The series is described as follows: Toxicity in NOD/SCID mouse xenografted with human HepG2 cells expressing CES2 gene assessed as body weight change at 3 mg/kg, iv administered on day 7, 14 and 21 after tumor implantation. Also noted: dose 3 mg/kg, route intravenous. The settings on record: in vivo. In kind it is organism-based. A digest of the protocol:
(§1)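 Same NOD/SCID N-Hep G2 flank xenograft model: i.v. tail-vein dosing on days 7, 14 and 21 in 5% DMSO/95% D5W, doses in Dox-equivalent mg/kg, 10 mice/group, vehicle controls. Body weight recorded weekly and followed over the first 5 weeks.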

Series [5] relates to Mus musculus. The series is described as follows: Toxicity in NOD/SCID mouse xenografted with human HepG2 cells expressing CES2 gene assessed as body weight change at 4 mg/kg, iv administered on day 7, 14 and 21 after tumor implantation. Also noted: dose 4 mg/kg, route intravenous. It is filed as organism-based. Particulars: in vivo. A digest of the protocol:
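Female NOD/SCID mice, 4–6 weeks old, 10 per group. About 1.5 × 10⁷ N-Hep G2 cells were injected s.c. into the left flank. Tail-vein i.v. dosing (mg/kg Dox-equivalent weight) was given on days 7, 14 and 21. Vehicle was 5% DMSO/95% D5W, and controls received vehicle only. Body weight was measured weekly over the first 5 weeks. Survival was followed to study end.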

Series [6] relates to Mus musculus. The series is described as follows: Toxicity in NOD/SCID mouse xenografted with human HepG2 cells expressing CES2 gene assessed as body weight loss at 5 mg/kg, iv administered on day 7, 14 and 21 after tumor implantation measured after 5 weeks. In kind it is organism-based. Also noted: dose 5 mg/kg, route intravenous. Particulars: in vivo, 840 h. A digest of the protocol: as §1

The subject of series [7] is NCI-H1435. Description: Antitumor activity against human NCI-H1435 cells expressing CES2 gene xenografted in athymic nude mouse assessed as inhibition of tumor growth at 4 mg/kg, iv administered on day 7, 14 and 21 after tumor implantation. Also noted: dose 4 mg/kg. It is filed as functional, organism-based. A digest of the protocol:
(§2)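 Athymic nude females, 4–6 weeks old, given ~2 × 10⁶ H1435 cells s.c. in the left flank on day 0; 10 mice/group. I.v. tail-vein doses (Dox-equivalent mg/kg) in 5% DMSO/95% D5W on days 7, 14 and 21, with all groups retreated on days 56, 63 and 70; vehicle controls. Caliper volume π × short² × long/6. Cube roots analysed with day-7 size as baseline covariate, by period.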

Series [8] deals with NCI-H1435. The series is described as follows: Antitumor activity against human NCI-H1435 cells expressing CES2 gene xenografted in athymic nude mouse assessed as inhibition of tumor growth at 3 mg/kg, iv administered on day 7, 14 and 21 after tumor implantation. It is filed as functional, organism-based. Also noted: dose 3 mg/kg. A digest of the protocol:
as §2

For series [9], the system named is NCI-H1435. Description: Antitumor activity against human NCI-H1435 cells expressing CES2 gene xenografted in pentyl PABC-doxazolidine-pretreated athymic nude mouse assessed as inhibition of tumor growth at 3 to 4 mg/kg, iv administered on day 63 after tumor implantation. In kind it is functional, organism-based. A digest of the protocol: as §2
Series [10] deals with Mus musculus. The series is described as follows: Toxicity in athymic nude mouse xenografted with human NCI-H1435 cells expressing CES2 gene assessed as occurrence of diarrhea at 3 to 4 mg/kg, iv administered on day 7, 14 and 21 after tumor implantation. It is filed as organism-based. Also noted: dose 3-4 mg/kg, route intravenous. The settings on record: in vivo.
The test system of series [11] is Mus musculus. The series is described as follows: Toxicity in athymic nude mouse xenografted with human NCI-H1435 cells expressing CES2 gene assessed as myofibril disorganization and vacuolization of heart tissue administered with six iv injection of 3 to 4 mg/kg by hematoxylin/eosin staining-based microscopy. The settings on record: in vivo. In kind it is organism-based. Also noted: dose 3-4 mg/kg, route intravenous. A digest of the protocol: (§3)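 Hearts and livers taken from the H1435 nude-mouse study (six i.v. injections) after CO₂/cervical dislocation. Fixed in 10% formalin for 24 h, paraffin-embedded, and cut at 4 µm. Slides deparaffinized in xylene and ethanol, stained with Mayer's hematoxylin for 2 min, blued in 1% ammonium hydroxide, and counterstained with eosin for 30 s. Examined by light microscopy.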

The test system of series [12] is Mus musculus. The series is described as follows: Toxicity in athymic nude mouse xenografted with human NCI-H1435 cells expressing CES2 gene assessed as appearance of fibrotic damage in heart tissue administered with six iv injection of 3 to 4 mg/kg by hematoxylin/eosin staining-based microscopy. In kind it is organism-based. Also noted: dose 3-4 mg/kg, route intravenous. The settings on record: in vivo. A digest of the protocol: as §3

Series [13] concerns Mus musculus. Description: Toxicity in athymic nude mouse xenografted with human NCI-H1435 cells expressing CES2 gene assessed as occurrence of fatty liver administered with six iv injection of 3 mg/kg by hematoxylin/eosin staining-based microscopy. Particulars: in vivo. It is filed as organism-based. Also noted: dose 3 mg/kg, route intravenous. A digest of the protocol: as §3

Series [14] deals with Mus musculus. Description: Toxicity in athymic nude mouse xenografted with human NCI-H1435 cells expressing CES2 gene assessed as occurrence of fatty liver administered with six iv injection of 4 mg/kg by hematoxylin/eosin staining-based microscopy. In kind it is organism-based. Also noted: dose 4 mg/kg, route intravenous. The settings on record: in vivo. A digest of the protocol: (§4)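 Female athymic nude mice, 4–6 weeks old, 10 per group. About 2 × 10⁶ H1435 cells were implanted s.c. into the left flank. I.v. tail-vein doses (Dox-equivalent) were given on days 7, 14, 21, 56, 63 and 70 in 5% DMSO/95% D5W. At sacrifice, organs were fixed in 10% formalin for 24 h and paraffin-embedded. Sections were cut at 4 µm and stained with hematoxylin/eosin for microscopy.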

For series [15], the system named is Mus musculus. Description: Toxicity in athymic nude mouse xenografted with human NCI-H1435 cells expressing CES2 gene assessed as thickening of Bowman's capsule in glomerulus administered with six iv injection of 4 mg/kg by hematoxylin/eosin staining-based microscopy. It is filed as organism-based. Also noted: dose 4 mg/kg, route intravenous. The settings on record: in vivo. A digest of the protocol:
as §4

Series [16] deals with Mus musculus. Description: Toxicity in athymic nude mouse xenografted with human NCI-H1435 cells expressing CES2 gene assessed as inflammatory cell infiltration in ileum administered with six iv injection of 3 to 4 mg/kg by hematoxylin/eosin staining-based microscopy. Particulars: in vivo. Also noted: dose 3-4 mg/kg, route intravenous. It is filed as organism-based. A digest of the protocol: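 Kidney and ileum taken from the H1435 nude-mouse study (six i.v. injections). Formalin-fixed for 24 h, paraffin-embedded, and cut into 4 µm sections. Sections deparaffinized in xylene, rehydrated through an ethanol series, stained in Harris hematoxylin for 50 s with eosin, then dehydrated and mounted. Morphology assessed by microscopy.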

The next series is filed under the species Homo sapiens. Description: Metabolic stability in human plasma up to 24 hrs by reverse-phase HPLC analysis.

Turning to `CCCCCOC(=O)Nc1ccc(COC(=O)N2CO[C@@H]3[C@H](C)O[C@@H](O[C@H]4C[C@](O)(C(=O)CO)Cc5c(O)c6c(c(O)c54)C(=O)c4c(OC)cccc4C6=O)C[C@@H]32)cc1`, the logIC50 in series [1] was -6.92; with HepG2 [2] it was -6.9. Also, the outcome with HepG2 [3] was Active. The Activity entry with Mus musculus [4] is listed as “Non-toxic”; with Mus musculus [5], “Active”; with Mus musculus [6] it was 10%; with Mus musculus [10] it was “Non-toxic”; in the series on Mus musculus [11] it was “Non-toxic”; in the series on Mus musculus [12], “Non-toxic”. Further, the Activity result was “Non-toxic” in the series on Mus musculus [13], “Toxic” in the series on Mus musculus [14], “Toxic” in the series on Mus musculus [15] and “Non-toxic” in the series with Mus musculus [16]. For the same molecule, the inhibition entry in the series with NCI-H1435 [7], in the series with NCI-H1435 [8] and with NCI-H1435 [9] was “Active” each time. The molecule also returned a share remaining at 24 h in the series listed under Homo sapiens of 75%.
